Experimental findings from ChEMBL document CHEMBL4477216, “Discovery and Optimization of Small Molecule Splicing Modifiers of Survival Motor Neuron 2 as a Treatment for Spinal Muscular Atrophy” (J Med Chem, 2016) are described below.

The nature of series [1]: Apparent permeability in human Caco2 cells. Type of series: ADME, cell-based. As to conditions: Caco-2. In outline:
(§1)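 Bidirectional permeability was measured across a Caco-2 cell monolayer. Papp was reported, and efflux was expressed as the B-A/A-B ratio.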
A general note: Caco-2 cells form a polarised layer with tight junctions and transporters.

Series [2] is described as follows: Efflux ratio of apparent permeability from basolateral to apical over apical to basolateral side in human Caco2 cells. Type of series: ADME, cell-based. The following applies: Caco-2. In outline:
as §1

Series [3] is described as follows: Protein binding in human plasma. The class given is ADME, cell-free. The following applies: read-out: PPB (converted).
The nature of series [4]: AUC (0 to 6 hrs) in Sprague-Dawley rat at 10 mg/kg, po. Type of series: ADME, organism-based. More on the design: dose 10 mg/kg, time < 6 hr, route oral. The following applies: in vivo. The procedure, abridged:
(§2)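 Male Sprague-Dawley rats got a single oral 10 mg/kg dose as a suspension in 0.5% hydroxypropyl methylcellulose with 0.1% Tween-80. Plasma was sampled at several time points up to 6 h post dose to give AUC0-6h. Total brain concentration was taken at 6 h to give the brain/plasma ratio.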

Series [5] can be described thus: Ratio of drug level in brain to plasma of Sprague-Dawley rat at 10 mg/kg, po measured at 6 hrs. Type of series: ADME, organism-based. The following applies: brain and plasma, read-out: BPR. The procedure, abridged:
as §2

Series [6] can be described thus: AUC (0 to 24 hrs) in FVB.Cg-Tg(SMN2 delta 7 exon)4299Ahmb Tg(SMN2)89Ahmb Smn1tm1Msd/J mouse at 10 mg/kg, ip. The following applies: in vivo. The class given is ADME, organism-based. Also noted: dose 10 mg/kg, time < 24 hr, route intraperitoneal. The procedure, abridged: (§3)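 Single 10 mg/kg IP dose given on postnatal day 9 to neonatal mice. Vehicle was 100% DMSO solution (2.5 mL/kg). Plasma and brain drug levels were measured, giving plasma AUC0-24h and the brain/plasma ratio.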

Series [7] in a line: Ratio of drug level in brain to plasma of FVB.Cg-Tg(SMN2 delta 7 exon)4299Ahmb Tg(SMN2)89Ahmb Smn1tm1Msd/J mouse at 10 mg/kg, ip. Type of series: ADME, organism-based. The following applies: brain and plasma, read-out: BPR. In outline:
as §3

For series [8], the system named is Mus musculus. Description: In vivo inhibition of mRNA splicing of human SMN2 exon 7 in FVB.Cg-Tg(SMN2 delta 7 exon)4299Ahmb Tg(SMN2)89Ahmb Smn1tm1Msd/J mouse assessed as increase in SMN protein level in brain administered as ip qd on postnatal day 3 to day 9 by HTRF assay. The class given is functional, organism-based. The procedure, abridged: (§4)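 Homozygous Δ7 SMA mice were dosed IP once daily from PND3 to PND9 with compound or vehicle (100% DMSO solution, 2.5 mL/kg). Brain, spinal cord and quadriceps were homogenized in RIPA buffer with protease inhibitors. SMN was read by HTRF (anti-SMN d2 and Kryptate antibodies, overnight rt, 665/620 nm) and normalized to BCA total protein. Values are % change versus vehicle ±SD; 5-11 mice per group.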
A general note: In TR-FRET formats the signal depends on donor and acceptor labels being close together.

For series [9], the system named is Mus musculus. Description: In vivo inhibition of mRNA splicing of human SMN2 exon 7 in FVB.Cg-Tg(SMN2 delta 7 exon)4299Ahmb Tg(SMN2)89Ahmb Smn1tm1Msd/J mouse assessed as increase in SMN protein level in spinal cord administered as ip qd on postnatal day 3 to day 9 by HTRF assay. Type of series: functional, organism-based. In outline:
as §4

Series [10] has as its system Mus musculus. Kind of series: In vivo inhibition of mRNA splicing of human SMN2 exon 7 in FVB.Cg-Tg(SMN2 delta 7 exon)4299Ahmb Tg(SMN2)89Ahmb Smn1tm1Msd/J mouse assessed as increase in SMN protein level in quadriceps administered as ip qd on postnatal day 3 to day 9 by HTRF assay. The class given is functional, organism-based. The procedure, abridged: as §4
The test system of series [11] is Mus musculus. Description: In vivo inhibition of mRNA splicing of human SMN2 exon 7 in po dosed FVB.Cg-Tg(SMN2 delta 7 exon)4299Ahmb Tg(SMN2)89Ahmb Smn1tm1Msd/J mouse assessed as increase in survival time administered as bid on postnatal day 24. The class given is functional, organism-based. The procedure, abridged: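 Δ7 SMA mice were dosed IP once daily from PND3 to PND23 with compound or vehicle in DMSO (2.5 mL/kg). From PND24 dosing was oral, twice daily, in 0.5% HPMC/0.1% Tween-80 at a higher daily dose. Survivors were counted daily to give median survival time and the fraction alive at study end.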

The test system of series [12] is Mus musculus. Description: In vivo inhibition of mRNA splicing of human SMN2 exon 7 in FVB.Cg-Tg(SMN2 delta 7 exon)4299Ahmb Tg(SMN2)89Ahmb Smn1tm1Msd/J mouse assessed as increase in SMN protein level in brain at 0.1 mg/kg, ip qd administered on postnatal day 3 to day 9 by HTRF assay relative to control. The class given is functional. More on the design: scale not given: the % may be the effect or the level left. In outline:
as §4

The subject of series [13] is Mus musculus. Description: In vivo inhibition of mRNA splicing of human SMN2 exon 7 in FVB.Cg-Tg(SMN2 delta 7 exon)4299Ahmb Tg(SMN2)89Ahmb Smn1tm1Msd/J mouse assessed as increase in SMN protein level in brain at 0.3 mg/kg, ip qd administered on postnatal day 3 to day 9 by HTRF assay relative to control. The class given is functional. More on the design: scale not given: the % may be the effect or the level left. In outline: as §4

Series [14] relates to Mus musculus. Kind of series: In vivo inhibition of mRNA splicing of human SMN2 exon 7 in FVB.Cg-Tg(SMN2 delta 7 exon)4299Ahmb Tg(SMN2)89Ahmb Smn1tm1Msd/J mouse assessed as increase in SMN protein level in spinal cord at 0.1 mg/kg, ip qd administered on postnatal day 3 to day 9 by HTRF assay relative to control. More on the design: scale not given: the % may be the effect or the level left. The class given is functional. In outline: as §4

The test system of series [15] is Mus musculus. Description: In vivo inhibition of mRNA splicing of human SMN2 exon 7 in FVB.Cg-Tg(SMN2 delta 7 exon)4299Ahmb Tg(SMN2)89Ahmb Smn1tm1Msd/J mouse assessed as increase in SMN protein level in spinal cord at 0.3 mg/kg, ip qd administered on postnatal day 3 to day 9 by HTRF assay relative to control. More on the design: scale not given: the % may be the effect or the level left. The class given is functional. The procedure, abridged: as §4

The subject of series [16] is Mus musculus. Kind of series: In vivo inhibition of mRNA splicing of human SMN2 exon 7 in FVB.Cg-Tg(SMN2 delta 7 exon)4299Ahmb Tg(SMN2)89Ahmb Smn1tm1Msd/J mouse assessed as increase in SMN protein level in quadriceps at 0.1 mg/kg, ip qd administered on postnatal day 3 to day 9 by HTRF assay relative to control. Type of series: functional. More on the design: scale not given: the % may be the effect or the level left. In outline: as §4

The test system of series [17] is Mus musculus. Kind of series: In vivo inhibition of mRNA splicing of human SMN2 exon 7 in FVB.Cg-Tg(SMN2 delta 7 exon)4299Ahmb Tg(SMN2)89Ahmb Smn1tm1Msd/J mouse assessed as increase in SMN protein level in quadriceps at 0.3 mg/kg, ip qd administered on postnatal day 3 to day 9 by HTRF assay relative to control. Type of series: functional. Also noted: scale not given: the % may be the effect or the level left. The procedure, abridged: as §4

Series [18] concerns Mus musculus. Description: In vivo inhibition of mRNA splicing of human SMN2 exon 7 in FVB.Cg-Tg(SMN2 delta 7 exon)4299Ahmb Tg(SMN2)89Ahmb Smn1tm1Msd/J mouse assessed as increase in SMN protein level in quadriceps at 3 mg/kg, ip qd administered on postnatal day 3 to day 9 by HTRF assay relative to control. The class given is functional. Also noted: scale not given: the % may be the effect or the level left. In outline: as §4

The subject of series [19] is Mus musculus. Description: In vivo inhibition of mRNA splicing of human SMN2 exon 7 in ip dosed FVB.Cg-Tg(SMN2 delta 7 exon)4299Ahmb Tg(SMN2)89Ahmb Smn1tm1Msd/J mouse assessed as increase in survival time administered as qd on postnatal day 3 to 23.
Series [20] concerns Mus musculus. Description: In vivo inhibition of mRNA splicing of human SMN2 exon 7 in FVB.Cg-Tg(SMN2 delta 7 exon)4299Ahmb Tg(SMN2)89Ahmb Smn1tm1Msd/J mouse assessed as median survival time at 0.3 mg/kg/day, ip administered on postnatal day 3 to day 23 (reference value: 14 days). Type of series: functional.

For `Cc1cn2nc(-c3cc(=O)n4cc(N5CCN(C)CC5)ccc4n3)cc2c(C)n1`, the apparent permeability (Papp) – broadly, a coefficient for how fast a substance crosses the barrier – in series [1] stood at 7.5 ×10⁻⁶ cm/s. Moreover, the efflux ratio (commonly the permeability from basolateral to apical divided by that in the opposite direction, in the common usage) in series [2] turned out to be 1.7. For the same molecule, the fraction unbound in [3] is 0.2. Moreover, the area under the curve AUC(0-t) (in general, the area under the concentration-time curve up to a stated or last time point) at 6 h in series [4] was 2100 ng·h/mL. The Kp at 6 h in [5] turned out to be 1.6. In [6], this molecule yielded an AUC(0-t) at 24 h of 6900 ng·h/mL. In addition, the Kp in series [7] was 2.9. The Activity result was “Dose-dependent effect” in the series with Mus musculus [8]; “Dose-dependent effect” in the series on Mus musculus [9]; “Dose-dependent effect” with Mus musculus [10]; “Dose-dependent effect” in the series with Mus musculus [11]; 43% in the series on Mus musculus [12]; 61% in the series with Mus musculus [13]. The Activity in the series on Mus musculus [14] was 26%; in the series with Mus musculus [15] it was 67%; in the series with Mus musculus [16], 6%; in the series on Mus musculus [17] it was 33%; with Mus musculus [18], 218%; with Mus musculus [19], “Dose-dependent effect”.

As to `Cc1cn2cc(-c3cc4ccc(N5CCN(C)CC5)cc4c(=O)o3)nc2c(C)n1`, in [1], the Papp stood at 1.2 ×10⁻⁶ cm/s. The efflux ratio in [2] was 1.3. In addition, the fraction unbound in [3] is 0.07. The exposure AUC(0-t) at 6 h in series [4] worked out at 790 ng·h/mL. The Kp at 6 h in series [5] came out at 11. Besides, the AUC(0-t) at 24 h in series [6] is 5000 ng·h/mL. The Kp in series [7] is 17. The MST with Mus musculus [20] is greater than 100 days. Further, the Activity entry with Mus musculus [8] was “Dose-dependent effect”; in the series on Mus musculus [9], “Dose-dependent effect”; in the series with Mus musculus [10] it was “Dose-dependent effect”; in the series on Mus musculus [11], “Dose-dependent effect”; in the series on Mus musculus [12], 66%; in the series with Mus musculus [13] it was 114%. In addition, the Activity in the series with Mus musculus [14] was 35%; with Mus musculus [15], 98%; with Mus musculus [16] it was 14%; in the series on Mus musculus [17] it was 83%; in the series on Mus musculus [18] it was 517%; with Mus musculus [19] it was “Dose-dependent effect”.

As to `CCN1CCN(c2ccc3cc(-c4cn5cc(C)nc(C)c5n4)c(=O)oc3c2)C[C@@H]1C`, in series [1], the apparent permeability (Papp) came out at 1.2 ×10⁻⁶ cm/s. The efflux ratio in [2] worked out at 1.9. Besides, in [3], the fraction unbound was 0.04. In [4], this molecule showed an AUC(0-t) at 6 h of 1100 ng·h/mL. In series [5], the Kp at 6 h was 19. This molecule also yielded an area under the curve AUC(0-t) at 24 h in series [6] of 3600 ng·h/mL. Moreover, in series [7], the Kp came out at 18. In addition, the MST with Mus musculus [20] is greater than 55 days. The Activity result with Mus musculus [8] is “Dose-dependent effect”; in the series with Mus musculus [9], “Dose-dependent effect”; in the series on Mus musculus [10] it was “Dose-dependent effect”; with Mus musculus [11] it was “Dose-dependent effect”; in the series with Mus musculus [12] it was 115%; with Mus musculus [13], 194%. Also, the Activity in the series with Mus musculus [14] was 92%; in the series with Mus musculus [15], 164%; with Mus musculus [16], 154%; with Mus musculus [17], 147%; in the series on Mus musculus [19], “Dose-dependent effect”.
